Screening results from PubChem BioAssay.
697 NFkB inh = lowers PMA/ionomycin-induced NF-kB signal in 697 B cells; 697 B-cell NF-kB luciferase reporter, 16 h; inhibition, % at 4 µM; 330,000 tested, 0.33% active; in the data active means inhibition above about 35%
GPR7 antag = blocks human GPR7 receptor signaling; P48145; GPR7-expressing cells, fluorescence antagonist assay; inhibition, % at 4.4 µM; 290,000 tested, 1.1% active; in the data active means inhibition above about 16%, passing the limit was not always enough;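 further: cells stimulated with the agonist NPW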
Target sequence (P48145 whole entry, looked up): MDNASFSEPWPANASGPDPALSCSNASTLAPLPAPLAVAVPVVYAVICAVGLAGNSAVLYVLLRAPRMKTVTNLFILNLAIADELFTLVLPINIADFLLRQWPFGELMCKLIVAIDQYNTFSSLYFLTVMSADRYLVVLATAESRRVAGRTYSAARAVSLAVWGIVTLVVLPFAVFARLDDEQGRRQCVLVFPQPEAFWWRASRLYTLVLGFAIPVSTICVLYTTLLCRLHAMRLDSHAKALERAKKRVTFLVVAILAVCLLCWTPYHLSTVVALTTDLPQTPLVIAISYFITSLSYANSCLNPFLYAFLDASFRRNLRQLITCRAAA
HSF1 inh = HSF1 inhibition. NIH3T3-HGL HSE-luciferase, MG132-induced, luminescence 8 h; stronger effect = lower value. activity change, negative = inhibition, % at 7.5 µM (by protocol). 300,000 tested, 0.77% active. AID 2098;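 active means more than half of replicate wells show activity change below -50%, luminescence cut by over half; inconclusive means some wells, but at most half, below -50%; inactive means no replicate well below -50%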;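 further: luciferase reports HSF-1 transcriptional activity via heat shock element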
HSF1 activator = increases HSF-1 driven luciferase reporter signal | NIH3T3-HGL HSF-1 luciferase reporter, MG132, 8 h; 100% = twice DMSO control signal | activation, % at 9 µM | 300,000 tested, 1.7% active;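 active means mean replicate activation of at least 50% with a set share of replicates each reaching 50%; inconclusive means only one of those two conditions met; inactive means mean below 50% and too few replicates reaching it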
T cruzi inh = blocks replication of Trypanosoma cruzi. T. cruzi beta-gal in NIH3T3, luminescence, 90 h. inhibition, % (no concentration beside the values). 300,000 tested, 1.4% active;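 active means mean inhibition across valid replicates above about 55%, limit read from the data; inconclusive means mean below that limit but half or more replicates reach it; inactive means mean below it, under half of replicates reach it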;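 further: signal also drops with host cell toxicity which is not excluded here; higher percent means less beta-gal luminescence so fewer parasites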
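System: mouse NIH/3T3 fibroblasts infected with β-gal-expressing T. cruzi Tulahuen C4 / Input: NIH/3T3 cells, 5,000 per well / Buffer or medium: Low-serum DMEM with 2% FBS / Probe or stimulus: 5000 reporter trypomastigotes per well / Schedule: ≥90 h infection period, 3 h prior cell attachment / Measured by: GalScreen luminescence, 60 min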
Jurkat NFkB inh = lowers PMA/ionomycin-induced NF-kB signal in Jurkat cells; AID 435003; 330,000 tested, 0.53% active; inhibition, % at 4 µM; PMA/ionomycin-induced NF-kB luciferase reporter, luminescence; in the data active means inhibition above about 50%
GPR7 antag cf = human GPR7 antagonism, confirmation assay. AID 1952. shares compounds with GPR7 antag. 2,400 tested, 52% active. inhibition, % at 4.4 µM. GPR7-expressing cells, calcium fluorescence antagonist mode; in the data active means inhibition above about 24%;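 further: stimulated with the GPR7 agonist NPW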
MCHR1 antagonist = counter-screen for GPR7 antagonists: antagonists of human MCHR1 | MCHR1-expressing cells, fluorescence antagonist assay | 2,400 tested, 62% active | shares compounds with GPR7 antag | inhibition, % at 4.4 µM; in the data active means inhibition above about 22%
Each line names hits and unclear results; the compound was inactive in the other large screens (follow-up assays come after a bar, where shown). A selection: hits, their analogues and other compounds. The true share with any hit is near 4.8%.

CCC(NC(=O)c1[nH]c(C)c(C(C)=O)c1C)c1ccc(Br)cc1 (stereo not drawn)	GPR7 antag 29 | GPR7 antag cf inactive | MCHR1 antagonist inactive
COc1ccc(/C=C/C(=O)NC(=S)N2CCN(c3ccccn3)CC2)cc1OC	none
COC(=O)c1ccc(-c2nn(C)c(=O)c3ccccc23)cc1	none
C[C@@H](C(=O)NCCc1ccccc1F)N1C(=O)N2CCc3c([nH]c4ccccc34)[C@@]2(C)C1=O	GPR7 antag 25 | GPR7 antag cf inactive | MCHR1 antagonist 34
CCc1cccc2c(C(=O)C(NCCCOC)c3ccccc3)c[nH]c12 (stereo not drawn)	GPR7 antag 35, T cruzi inh inconclusive | GPR7 antag cf 43 | MCHR1 antagonist 30
O=C(OCC(=O)N1CCN(S(=O)(=O)c2ccccc2)CC1)c1ccc([N+](=O)[O-])o1	GPR7 antag 29 | GPR7 antag cf inactive | MCHR1 antagonist inactive
FC(F)(F)c1cnc(-c2cnc(-c3cccnc3)nc2)c(Cl)c1	none
COc1cc(NC(=S)N2CCCCC2C)cc(OC)c1OC (stereo not drawn)	none
O=C(c1ccc(COc2ccccc2Br)cc1)N1CCCCC1	GPR7 antag 25 | GPR7 antag cf 36 | MCHR1 antagonist 44
CCOc1ccc(NS(=O)(=O)c2ccc(-c3cnc(C4CC4)o3)cc2)cc1	none
CCOC(=O)N/N=C\c1ccc([N+](=O)[O-])s1	none
CCc1ccc(NC(=S)N(Cc2cccnc2)Cc2ccco2)cc1	none (no result: HSF1 inh, HSF1 activator, T cruzi inh)
CCCc1cc(C(=O)Nc2ccc(F)c(Cl)c2)no1	GPR7 antag 28.9 | GPR7 antag cf 32.7 | MCHR1 antagonist 30.2
Cc1ccc(C2CC(c3ccccc3C)n3nc(N)nc3N2)cc1 (stereo not drawn)	GPR7 antag 26.4 | GPR7 antag cf inactive | MCHR1 antagonist inactive
CCOC(=O)c1c(NC(=O)CSc2nc3ccccc3c(=O)n2-c2ccc(F)cc2)sc(C(C)=O)c1C	none
COc1ccc(CN(C)C(=O)c2[nH]c(C)c(C(C)=O)c2C)c(OC)c1OC	GPR7 antag 21.1 | GPR7 antag cf inactive | MCHR1 antagonist inactive
Cc1csc(NC(=O)CSc2nnc(Cc3cccn3C)n2CCc2ccccc2)n1	GPR7 antag 28 (no result: HSF1 inh, HSF1 activator, T cruzi inh) | GPR7 antag cf inactive | MCHR1 antagonist inactive
COc1ccc(C(CCNC(C)c2ccccc2)c2ccc(F)cc2)cc1 (stereo not drawn)	GPR7 antag 40.4 | GPR7 antag cf 46.9 | MCHR1 antagonist 55.6
CC1=CC(C)(C)N2C(=O)C(=O)c3cc(OC(=O)c4ccco4)cc1c32	none
Cc1cccn2c(=O)c3cc(C(=O)NC4CCCCC4)n(C)c3nc12	none
COc1ccc(S(=O)(=O)N2CCCCCC2)cc1C(=O)OCC(=O)NC1CCS(=O)(=O)C1 (stereo not drawn)	none (no result: GPR7 antag, HSF1 inh, HSF1 activator, T cruzi inh)
COc1cc(NC(=O)C2=C(N3CCOCC3)/C(=C\c3ccc(Cl)cc3Cl)CC2)cc(OC)c1OC	none
CCCCN1C(=O)C(NC(C)=O)c2cc(Br)ccc21 (stereo not drawn)	GPR7 antag 53 | GPR7 antag cf 26 | MCHR1 antagonist inactive
C/C(=N\Nc1cccc([N+](=O)[O-])c1)c1cc(F)ccc1O	none
CC(=O)Nc1ccc(N2CCCCC2)cc1	none
Cc1ccccc1Oc1ncnc2oc(-c3ccccc3)cc12	GPR7 antag 28.6 | GPR7 antag cf 30.6 | MCHR1 antagonist inactive
Cn1c(N)c(C(=O)COC(=O)/C=C/c2ccc(S(=O)(=O)N3CCOCC3)cc2)c(=O)n(C)c1=O	GPR7 antag 24 | GPR7 antag cf inactive | MCHR1 antagonist inactive
COc1ccc2[nH]c3c(c2c1)CCN1C(=O)N([C@@H](C)C(=O)NCc2ccccc2)C(=O)[C@]31C	none
